Source: ChEMBL document CHEMBL5303300, “EUbOPEN Chemogenomics Library - Multiplex” (2023)
Several values for one entry are separate records, joined by “and”; a condition that tells them apart may be missing. Equal values may be shown once.

System: Fibroblast
Test: Multiplex assay against human fibroblast
Type: toxicity, cell-based
Settings: number of replicates 2
Outline: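 Compound was added to live cells that had been stained at seeding with Hoechst33342, BioTracker Green Microtubule Cytoskeleton Dye, MitoTracker Red and Annexin V Alexa Fluor 680, and imaging followed on a CQ1 microscope at 37°C and 5% CO2. CellPathfinder machine-learning gating divided cells into Hoechst high-intensity objects or normal cells, normal cells into healthy, pyknosed or fragmented nuclei, and pyknosed cells into mitotic or apoptotic. Tubulin, mitochondrial-mass and membrane-permeability phenotypes are per cents of healthy-nucleus cells.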

[1] = 12 h, 1 µM, compound concentration 1 uM
[2] = 12 h, 10 µM, compound concentration 10 uM
[3] = 24 h, 1 µM, compound concentration 1 uM
[4] = 24 h, 10 µM, compound concentration 10 uM
[5] = 48 h, 1 µM, compound concentration 1 uM
[6] = 48 h, 10 µM, compound concentration 10 uM

COc1ccc(-c2cc3c(C)nc(N)nc3n([C@H]3CC[C@H](OCCO)CC3)c2=O)cn1 [PF-04691502]
Population Apoptotic (%) [1]: 34% and 55% | Population Fragmented Nuclei (%) [1]: 15% and 13% | Population Healthy Nuclei (%) [1]: 73% and 71% | Population Hoechst High Intensity Objects (%) [1]: 0% | Population Membrane Permeable-Phenotype (%) [1]: 3% | Population Mitochondria Different-Phenotype (%) [1]: 3% and 1% | Population Mitotic Cells (%) [1]: 65% and 45% | Population Normal (%) [1]: 100% | Population Pyknosed Nuclei (%) [1]: 10% and 15% | Population Tubulin-Different-Phenotype (%) [1]: 11% and 8% | Total Cell Count [1]: 270 and 253 | Population Apoptotic (%) [2]: 55% and 54% | Population Fragmented Nuclei (%) [2]: 29% and 27% | Population Healthy Nuclei (%) [2]: 51% and 60% | Population Hoechst High Intensity Objects (%) [2]: 1% and 0% | Population Membrane Permeable-Phenotype (%) [2]: 5% and 9% | Population Mitochondria Different-Phenotype (%) [2]: 3% and 1% | Population Mitotic Cells (%) [2]: 44% and 45% | Population Normal (%) [2]: 98% and 100% | Population Pyknosed Nuclei (%) [2]: 18% and 11% | Population Tubulin-Different-Phenotype (%) [2]: 26% and 18% | Total Cell Count [2]: 185 and 202 | Population Apoptotic (%) [3]: 62% and 58% | Population Fragmented Nuclei (%) [3]: 7% and 9% | Population Healthy Nuclei (%) [3]: 80% and 72% | Population Hoechst High Intensity Objects (%) [3]: 0% | Population Membrane Permeable-Phenotype (%) [3]: 4% and 2% | Population Mitochondria Different-Phenotype (%) [3]: 1% | Population Mitotic Cells (%) [3]: 37% and 41% | Population Normal (%) [3]: 99% | Population Pyknosed Nuclei (%) [3]: 12% and 17% | Population Tubulin-Different-Phenotype (%) [3]: 7% and 3% | Total Cell Count [3]: 262 and 247 | Population Apoptotic (%) [4]: 59% and 65% | Population Fragmented Nuclei (%) [4]: 20% | Population Healthy Nuclei (%) [4]: 60% and 66% | Population Hoechst High Intensity Objects (%) [4]: 0% | Population Membrane Permeable-Phenotype (%) [4]: 10% and 8% | Population Mitochondria Different-Phenotype (%) [4]: 0% and 1% | Population Mitotic Cells (%) [4]: 40% and 34% | Population Normal (%) [4]: 99% and 100% | Population Pyknosed Nuclei (%) [4]: 20% and 13% | Population Tubulin-Different-Phenotype (%) [4]: 27% and 23% | Total Cell Count [4]: 161 and 176 | Population Apoptotic (%) [5]: 60% and 59% | Population Fragmented Nuclei (%) [5]: 8% and 12% | Population Healthy Nuclei (%) [5]: 80% and 72% | Population Hoechst High Intensity Objects (%) [5]: 0% | Population Membrane Permeable-Phenotype (%) [5]: 5% | Population Mitochondria Different-Phenotype (%) [5]: 0% | Population Mitotic Cells (%) [5]: 39% and 40% | Population Normal (%) [5]: 100% | Population Pyknosed Nuclei (%) [5]: 10% and 15% | Population Tubulin-Different-Phenotype (%) [5]: 6% and 4% | Total Cell Count [5]: 258 and 245 | Population Apoptotic (%) [6]: 66% | Population Fragmented Nuclei (%) [6]: 12% and 22% | Population Healthy Nuclei (%) [6]: 59% | Population Hoechst High Intensity Objects (%) [6]: 0% | Population Membrane Permeable-Phenotype (%) [6]: 7% and 4% | Population Mitochondria Different-Phenotype (%) [6]: 1% | Population Mitotic Cells (%) [6]: 33% | Population Normal (%) [6]: 100% | Population Pyknosed Nuclei (%) [6]: 27% and 17% | Population Tubulin-Different-Phenotype (%) [6]: 32% and 19% | Total Cell Count [6]: 140 and 170

CN(C)CC#Cc1ccc2[nH]c3c(c2c1)-c1nc(N)ncc1CCC3
Population Apoptotic (%) [1]: 30% and 35% | Population Fragmented Nuclei (%) [1]: 32% and 18% | Population Healthy Nuclei (%) [1]: 49% and 55% | Population Hoechst High Intensity Objects (%) [1]: 0% | Population Membrane Permeable-Phenotype (%) [1]: 4% and 6% | Population Mitochondria Different-Phenotype (%) [1]: 2% and 0% | Population Mitotic Cells (%) [1]: 69% and 64% | Population Normal (%) [1]: 100% | Population Pyknosed Nuclei (%) [1]: 17% and 25% | Population Tubulin-Different-Phenotype (%) [1]: 23% and 28% | Total Cell Count [1]: 293 and 186 | Population Fragmented Nuclei (%) [2]: 25% and 22% | Population Healthy Nuclei (%) [2]: 49% and 62% | Population Hoechst High Intensity Objects (%) [2]: 0% | Population Membrane Permeable-Phenotype (%) [2]: 0% and 5% | Population Mitochondria Different-Phenotype (%) [2]: 2% and 1% | Population Mitotic Cells (%) [2]: 61% and 89% | Population Normal (%) [2]: 100% and 99% | Population Pyknosed Nuclei (%) [2]: 25% and 15% | Population Tubulin-Different-Phenotype (%) [2]: 26% and 31% | Total Cell Count [2]: 228 and 378 | Population Apoptotic (%) [3]: 48% and 47% | Population Fragmented Nuclei (%) [3]: 18% and 27% | Population Healthy Nuclei (%) [3]: 65% and 60% | Population Hoechst High Intensity Objects (%) [3]: 0% | Population Membrane Permeable-Phenotype (%) [3]: 7% and 1% | Population Mitochondria Different-Phenotype (%) [3]: 0% and 4% | Population Mitotic Cells (%) [3]: 51% and 52% | Population Normal (%) [3]: 100% and 99% | Population Pyknosed Nuclei (%) [3]: 16% and 11% | Population Tubulin-Different-Phenotype (%) [3]: 25% and 26% | Total Cell Count [3]: 221 and 287 | Population Apoptotic (%) [4]: 39% and 42% | Population Fragmented Nuclei (%) [4]: 19% and 16% | Population Healthy Nuclei (%) [4]: 62% and 56% | Population Hoechst High Intensity Objects (%) [4]: 4% and 1% | Population Membrane Permeable-Phenotype (%) [4]: 4% and 1% | Population Mitochondria Different-Phenotype (%) [4]: 4% and 3% | Population Mitotic Cells (%) [4]: 60% and 57% | Population Normal (%) [4]: 95% and 98% | Population Pyknosed Nuclei (%) [4]: 17% and 26% | Population Tubulin-Different-Phenotype (%) [4]: 52% and 43% | Total Cell Count [4]: 286 and 184 | Population Apoptotic (%) [5]: 70% and 47% | Population Fragmented Nuclei (%) [5]: 25% and 32% | Population Healthy Nuclei (%) [5]: 65% and 62% | Population Hoechst High Intensity Objects (%) [5]: 1% and 2% | Population Membrane Permeable-Phenotype (%) [5]: 3% | Population Mitochondria Different-Phenotype (%) [5]: 0% | Population Mitotic Cells (%) [5]: 29% and 52% | Population Normal (%) [5]: 98% and 97% | Population Pyknosed Nuclei (%) [5]: 9% and 5% | Population Tubulin-Different-Phenotype (%) [5]: 24% and 17% | Total Cell Count [5]: 266 and 347 | Population Apoptotic (%) [6]: 68% and 64% | Population Fragmented Nuclei (%) [6]: 13% and 6% | Population Healthy Nuclei (%) [6]: 67% and 77% | Population Hoechst High Intensity Objects (%) [6]: 0% and 5% | Population Membrane Permeable-Phenotype (%) [6]: 13% and 12% | Population Mitochondria Different-Phenotype (%) [6]: 1% and 5% | Population Mitotic Cells (%) [6]: 31% and 35% | Population Normal (%) [6]: 100% and 94% | Population Pyknosed Nuclei (%) [6]: 18% and 16% | Population Tubulin-Different-Phenotype (%) [6]: 52% and 63% | Total Cell Count [6]: 153 and 185
